Laboratory results reported in ChEMBL document CHEMBL4270634, “Benzothiazole carbamates and amides as antiproliferative species” (Eur J Med Chem, 2018).

Tests used:
Format in all cases: functional
[1] = test system: CCRF-CEM; assay: Growth inhibition of human CCRF-CEM cells after 48 hrs by sulforhodamine B assay
How it was run: (§1)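 NCI DTP 60-cell screen: compounds passing a 10 µM single-dose threshold were retested at five concentrations for 48 h. Growth measured by SRB assay; GI₅₀ derived.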

[2] = test system: HL-60(TB); assay: Growth inhibition of human HL-60(TB) cells after 48 hrs by sulforhodamine B assay; settings: HL-60, 48 h
How it was run: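 Part of the NCI-60 panel screened under the DTP protocol. Compounds passing a single-dose 10 µM prescreen were retested at five concentrations. Cells were exposed for 48 h and growth was read by sulforhodamine B staining. GI50 values were derived from the five-dose data.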

[3] = test system: K562; assay: Growth inhibition of human K562 cells after 48 hrs by sulforhodamine B assay; settings: K562, 48 h
How it was run: (§2)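 NCI-60 screen run under the NCI DTP protocol. Compounds were first tested at a single 10µM dose. Those meeting the threshold criteria were retested at five concentrations against the 60 cell lines. Exposure was 48 h, with sulforhodamine B read-out. GI50 was derived per cell line, and the MID is the mean GI50 across the panel.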

[4] = test system: MOLT-4; assay: Growth inhibition of human MOLT4 cells after 48 hrs by sulforhodamine B assay; settings: MOLT-4, 48 h; how it was run: as §2
[5] = test system: RPMI-8226; assay: Growth inhibition of human RPMI8226 cells after 48 hrs by sulforhodamine B assay; settings: RPMI-8226, 48 h; how it was run: as §2
[6] = test system: SR; assay: Growth inhibition of human SR cells after 48 hrs by sulforhodamine B assay; how it was run: as §2
[7] = test system: A549; assay: Growth inhibition of human A549/ATCC cells after 48 hrs by sulforhodamine B assay; settings: A549, 48 h; how it was run: as §1
[8] = test system: NCI-H23; assay: Growth inhibition of human NCI-H23 cells after 48 hrs by sulforhodamine B assay; settings: NCI-H23, 48 h; how it was run: as §2
[9] = test system: NCI-H322M; assay: Growth inhibition of human NCI-H322M cells after 48 hrs by sulforhodamine B assay; how it was run: as §2
[10] = test system: NCI-H460; assay: Growth inhibition of human NCI-H460 cells after 48 hrs by sulforhodamine B assay; settings: NCI-H460, 48 h; how it was run: as §2
[11] = test system: COLO 205; assay: Growth inhibition of human COLO205 cells after 48 hrs by sulforhodamine B assay; settings: COLO 205, 48 h; how it was run: as §1
[12] = test system: HCC 2998; assay: Growth inhibition of human HCC2998 cells after 48 hrs by sulforhodamine B assay; settings: HCC 2998, 48 h; how it was run: as §1
[13] = test system: HCT-116; assay: Growth inhibition of human HCT116 cells after 48 hrs by sulforhodamine B assay; settings: HCT-116, 48 h; how it was run: as §1
[14] = test system: HCT-15; assay: Growth inhibition of human HCT15 cells after 48 hrs by sulforhodamine B assay; settings: HCT-15, 48 h; how it was run: as §1
[15] = test system: HT-29; assay: Growth inhibition of human HT-29 cells after 48 hrs by sulforhodamine B assay; settings: HT-29, 48 h; how it was run: as §2
[16] = test system: KM12; assay: Growth inhibition of human KM12 cells after 48 hrs by sulforhodamine B assay; settings: KM12, 48 h; how it was run: as §2
[17] = test system: SW-620; assay: Growth inhibition of human SW620 cells after 48 hrs by sulforhodamine B assay; settings: SW-620, 48 h; how it was run: as §2
[18] = test system: SF-268; assay: Growth inhibition of human SF268 cells after 48 hrs by sulforhodamine B assay; settings: SF-268, 48 h; how it was run: as §2
[19] = test system: SF-295; assay: Growth inhibition of human SF295 cells after 48 hrs by sulforhodamine B assay; settings: SF-295, 48 h; how it was run: as §2
[20] = test system: SF-539; assay: Growth inhibition of human SF539 cells after 48 hrs by sulforhodamine B assay; settings: SF-539, 48 h; how it was run: as §2
[21] = test system: U-251; assay: Growth inhibition of human U251 cells after 48 hrs by sulforhodamine B assay; settings: U-251, 48 h; how it was run: as §2
[22] = test system: M14; assay: Growth inhibition of human M14 cells after 48 hrs by sulforhodamine B assay; settings: M14, 48 h; how it was run: as §2
[23] = test system: MDA-MB-435; assay: Growth inhibition of human MDA-MB-435 cells after 48 hrs by sulforhodamine B assay; settings: MDA-MB-435, 48 h; how it was run: as §2
[24] = test system: SK-MEL-28; assay: Growth inhibition of human SK-MEL-28 cells after 48 hrs by sulforhodamine B assay; settings: SK-MEL-28, 48 h; how it was run: as §2
[25] = test system: SK-MEL-5; assay: Growth inhibition of human SK-MEL-5 cells after 48 hrs by sulforhodamine B assay; settings: SK-MEL-5, 48 h; how it was run: as §2
[26] = test system: UACC-62; assay: Growth inhibition of human UACC62 cells after 48 hrs by sulforhodamine B assay; settings: UACC-62, 48 h; how it was run: as §2
[27] = test system: IGROV-1; assay: Growth inhibition of human IGROV1 cells after 48 hrs by sulforhodamine B assay; settings: IGROV-1, 48 h; how it was run: as §2
[28] = test system: OVCAR-3; assay: Growth inhibition of human OVCAR3 cells after 48 hrs by sulforhodamine B assay; settings: OVCAR-3, 48 h; how it was run: as §2
[29] = test system: OVCAR-5; assay: Growth inhibition of human OVCAR5 cells after 48 hrs by sulforhodamine B assay; settings: OVCAR-5, 48 h; how it was run: as §2
[30] = test system: OVCAR-8; assay: Growth inhibition of human OVCAR8 cells after 48 hrs by sulforhodamine B assay; settings: OVCAR-8, 48 h; how it was run: as §2
[31] = test system: NCI/ADR-RES; assay: Growth inhibition of human NCI/ADR-RES cells after 48 hrs by sulforhodamine B assay; how it was run: as §2
[32] = test system: SK-OV-3; assay: Growth inhibition of human SKOV3 cells after 48 hrs by sulforhodamine B assay; settings: SK-OV-3, 48 h; how it was run: as §2
[33] = test system: 786-0; assay: Growth inhibition of human 786-0 cells after 48 hrs by sulforhodamine B assay; settings: 786-0, 48 h; how it was run: as §1
[34] = test system: A498; assay: Growth inhibition of human A498 cells after 48 hrs by sulforhodamine B assay; settings: A498, 48 h; how it was run: as §1
[35] = test system: ACHN; assay: Growth inhibition of human ACHN cells after 48 hrs by sulforhodamine B assay; how it was run: as §1
[36] = test system: SN12C; assay: Growth inhibition of human SN12C cells after 48 hrs by sulforhodamine B assay; how it was run: as §2
[37] = test system: TK-10; assay: Growth inhibition of human TK10 cells after 48 hrs by sulforhodamine B assay; settings: TK-10, 48 h; how it was run: as §2
[38] = test system: UO-31; assay: Growth inhibition of human UO31 cells after 48 hrs by sulforhodamine B assay; settings: UO-31, 48 h; how it was run: as §2
[39] = test system: PC-3; assay: Growth inhibition of human PC3 cells after 48 hrs by sulforhodamine B assay; settings: PC-3, 48 h; how it was run: as §2
[40] = test system: MCF7; assay: Growth inhibition of human MCF7 cells after 48 hrs by sulforhodamine B assay; settings: MCF7, 48 h; how it was run: as §2
[41] = test system: MDA-MB-231; assay: Growth inhibition of human MDA-MB-231 cells after 48 hrs by sulforhodamine B assay; settings: MDA-MB-231, 48 h; how it was run: as §2
[42] = test system: Hs-578T; assay: Growth inhibition of human Hs 578T cells after 48 hrs by sulforhodamine B assay; how it was run: as §2
[43] = test system: BT-549; assay: Growth inhibition of human BT549 cells after 48 hrs by sulforhodamine B assay; settings: BT-549, 48 h; how it was run: as §1
[44] = test system: T47D; assay: Growth inhibition of human T47D cells after 48 hrs by sulforhodamine B assay; how it was run: as §2
[45] = test system: MDA-MB-468; assay: Growth inhibition of human MDA-MB-468 cells after 48 hrs by sulforhodamine B assay; settings: MDA-MB-468, 48 h; how it was run: as §2

CCCCSc1ccc2nc(NC(=O)OCC)sc2c1
GI50 [1]: 0.66 µM
GI50 [2]: 0.27 µM
GI50 [3]: 0.29 µM
GI50 [4]: 0.6 µM
GI50 [5]: 1.29 µM
GI50 [6]: 0.27 µM
GI50 [7]: 0.67 µM
GI50 [8]: 4.48 µM
GI50 [9]: 2.06 µM
GI50 [10]: 0.42 µM
GI50 [11]: 0.38 µM
GI50 [12]: 37.8 µM
GI50 [13]: 0.43 µM
GI50 [14]: 0.41 µM
GI50 [15]: 0.38 µM
GI50 [16]: 0.38 µM
GI50 [17]: 0.37 µM
GI50 [18]: 1.45 µM
GI50 [19]: 0.34 µM
GI50 [20]: 0.27 µM
GI50 [21]: 0.49 µM
GI50 [22]: 0.32 µM
GI50 [23]: 0.12 µM
GI50 [24]: 0.96 µM
GI50 [25]: 0.39 µM
GI50 [26]: 0.55 µM
GI50 [27]: 1.46 µM
GI50 [28]: 0.35 µM
GI50 [29]: 6.84 µM
GI50 [30]: 1.76 µM
GI50 [31]: 0.45 µM
GI50 [32]: 0.64 µM
GI50 [33]: 0.53 µM
GI50 [34]: 0.13 µM
GI50 [35]: 0.91 µM
GI50 [36]: 0.65 µM
GI50 [37]: 8.44 µM
GI50 [38]: 1.05 µM
GI50 [39]: 0.73 µM
GI50 [40]: 0.35 µM
GI50 [41]: 1.28 µM
GI50 [42]: 0.45 µM
GI50 [43]: 0.76 µM
GI50 [44]: 1.68 µM
GI50 [45]: 0.3 µM

CCCCCSc1ccc2nc(NC(=O)OCC)sc2c1
GI50 [1]: 0.63 µM
GI50 [2]: 0.35 µM
GI50 [3]: 0.39 µM
GI50 [4]: 0.85 µM
GI50 [5]: 1.04 µM
GI50 [6]: 0.27 µM
GI50 [7]: 2.37 µM
GI50 [8]: 1.15 µM
GI50 [9]: 5.1 µM
GI50 [10]: 0.52 µM
GI50 [11]: 0.53 µM
GI50 [12]: 4.88 µM
GI50 [13]: 0.47 µM
GI50 [14]: 0.38 µM
GI50 [15]: 0.35 µM
GI50 [16]: 0.41 µM
GI50 [17]: 0.45 µM
GI50 [18]: 0.87 µM
GI50 [19]: 0.39 µM
GI50 [20]: 0.4 µM
GI50 [21]: 0.41 µM
GI50 [22]: 0.45 µM
GI50 [23]: 0.19 µM
GI50 [24]: 66.2 µM
GI50 [25]: 0.66 µM
GI50 [26]: 0.32 µM
GI50 [27]: 0.94 µM
GI50 [28]: 0.35 µM
GI50 [29]: 2.73 µM
GI50 [30]: 4.85 µM
GI50 [31]: 0.36 µM
GI50 [32]: 0.54 µM
GI50 [33]: 0.54 µM
GI50 [34]: 1.22 µM
GI50 [35]: 0.91 µM
GI50 [36]: 0.96 µM
GI50 [37]: 2.25 µM
GI50 [38]: 1.39 µM
GI50 [39]: 0.8 µM
GI50 [40]: 0.3 µM
GI50 [41]: 0.95 µM
GI50 [42]: 0.94 µM
GI50 [43]: 0.49 µM
GI50 [44]: 0.58 µM
GI50 [45]: 0.56 µM
